Values after ≈ are worked out from the molar mass of the structure shown.
Tests used:
[1] = test system: Hepatitis B virus; test: Antiviral activity against Hepatitis B virus infected in human HepG2.2.15 cells assessed as inhibition of HBsAg secretion at 3.13 ug/ml after 4 days by ELISA relative to control; type: functional; settings: HepG2.2.15, 96 h
Method in brief: (§1)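 HepG2.2.15 cells in DMEM with nonessential amino acids, sodium pyruvate and 10% heat-inactivated FBS, 37 °C, 5% CO2, seeded at 1.0×10^5 cells/mL. Treated at 3.13 µg/mL for 4 or 8 days. Cleared supernatant stored at -20 °C, then HBsAg/HBeAg measured by ELISA, OD 450 nm. % inhibition = (1 − sample OD/untreated control OD)×100.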

[2] = test system: Hepatitis B virus; test: Antiviral activity against Hepatitis B virus infected in human HepG2.2.15 cells assessed as inhibition of HBsAg secretion at 3.13 ug/ml after 8 days by ELISA relative to control; type: functional; settings: HepG2.2.15, 192 h; method in brief: as §1
[3] = test system: Hepatitis B virus; test: Antiviral activity against Hepatitis B virus infected in human HepG2.2.15 cells assessed as inhibition of HBeAg secretion at 3.13 ug/ml after 4 days by ELISA relative to control; type: functional; settings: HepG2.2.15, 96 h; method in brief: as §1
[4] = test system: Hepatitis B virus; test: Antiviral activity against Hepatitis B virus infected in human HepG2.2.15 cells assessed as inhibition of HBeAg secretion at 3.13 ug/ml after 8 days by ELISA relative to control; type: functional; settings: HepG2.2.15, 192 h; method in brief: as §1
[5] = test system: HepG2 2.2.15; test: (§2) Cytotoxicity against human HepG2.2.15 cells after 4 days by MTS assay; type: cell-based; settings: hepg2 2.2.15, 96 h
Method in brief: (§3)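 HepG2.2.15 cells seeded at 1.0×10^5 cells/mL, grown 24 h at 37 °C in 5% CO2, then exposed to various concentrations (ethanol-dissolved) for 4 days. Medium removed and MTS added for 3 h at 37 °C. Absorbance read at 490 nm. % inhibition = (1 − sample OD/untreated control OD)×100.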

[6] = Acute toxicity in ICR mouse assessed as mortality rate at 422 mg/kg, ip measured up to 14 days relative to control; type: organism-based; settings: in vivo
Method in brief: (§4)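 Kunming mice of both sexes, 18-22 g, six groups of six matched for weight and size, single intraperitoneal injection at 56, 178, 350, 422, 750 or 1000 mg/kg. General behaviour observed at 1, 4 and 24 h, then followed up to 14 days for behaviour, toxic effects and mortality. LD50 with 95% confidence interval derived from the dose groups.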

[7] = as §2; type: cell-based, HepG2 2.2.15; settings: HepG2.2.15 cells, read-out: TC50; method in brief: as §3
[8] = Therapeutic index, ratio of TC50 for human HepG2.2.15 cells to IC50 for Hepatitis B virus infected in human HepG2.2.15 cells assessed as inhibition of HBsAg secretion after 4 days; type: toxicity, cell-based; settings: read-out: TI
[9] = Therapeutic index, ratio of TC50 for human HepG2.2.15 cells to IC50 for Hepatitis B virus infected in human HepG2.2.15 cells assessed as inhibition of HBsAg secretion after 8 days; type: toxicity, cell-based; settings: read-out: TI
[10] = Therapeutic index, ratio of TC50 for human HepG2.2.15 cells to IC50 for Hepatitis B virus infected in human HepG2.2.15 cells assessed as inhibition of HBeAg secretion after 4 days; type: toxicity, cell-based; settings: read-out: TI
[11] = Acute toxicity in ICR mouse assessed as mortality rate at 1000 mg/kg, ip measured up to 14 days relative to control; type: organism-based; settings: in vivo; method in brief: as §4
[12] = Acute toxicity in ICR mouse assessed as mortality rate at 178 mg/kg, ip measured up to 14 days relative to control; type: organism-based; settings: in vivo; method in brief: as §4
[13] = test system: Hepatitis B virus; test: Antiviral activity against Hepatitis B virus infected in human HepG2.2.15 cells assessed as inhibition of HBsAg secretion after 4 days by ELISA; type: functional, organism-based; settings: HepG2.2.15, 96 h
Method in brief: (§5)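 HepG2.2.15 cells kept as monolayers in DMEM with nonessential amino acids, sodium pyruvate and 10% heat-inactivated FBS, 37 °C, 5% CO2. Seeded at 1.0×10^5 cells/mL in 96-well plates and exposed to a range of concentrations (ethanol-dissolved) for 4 or 8 days. Supernatant HBsAg/HBeAg measured by ELISA at 450 nm. % inhibition = (1 − sample OD/untreated control OD)×100.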

[14] = Therapeutic index, ratio of TC50 for human HepG2.2.15 cells to IC50 for Hepatitis B virus infected in human HepG2.2.15 cells assessed as inhibition of HBeAg secretion after 8 days; type: toxicity, cell-based; settings: read-out: TI
[15] = test system: Hepatitis B virus; test: Antiviral activity against Hepatitis B virus infected in human HepG2.2.15 cells assessed as inhibition of HBeAg secretion after 8 days by ELISA; type: functional, organism-based; settings: HepG2.2.15, 192 h; method in brief: as §5
[16] = Acute toxicity in ICR mouse assessed as mortality rate at 750 mg/kg, ip measured up to 14 days relative to control; type: organism-based; settings: in vivo; method in brief: as §4
[17] = test system: Hepatitis B virus; test: Antiviral activity against Hepatitis B virus infected in human HepG2.2.15 cells assessed as inhibition of HBsAg secretion after 8 days by ELISA; type: functional, organism-based; settings: HepG2.2.15, 192 h; method in brief: as §5
[18] = test system: Hepatitis B virus; test: Antiviral activity against Hepatitis B virus infected in human HepG2.2.15 cells assessed as inhibition of HBeAg secretion after 4 days by ELISA; type: functional, organism-based; settings: HepG2.2.15, 96 h; method in brief: as §5

| Compound | inhibition at 3.13 µg/mL [1] [%] | inhibition at 3.13 µg/mL [2] [%] | inhibition at 3.13 µg/mL [3] [%] | inhibition at 3.13 µg/mL [4] [%] | Activity [5] | mortality at 336 h [6] [%] | CC50 at 96 h [7] [µg/mL] | selectivity ratio at 96 h [8] | selectivity ratio at 192 h [9] | selectivity ratio at 96 h [10] | mortality at 336 h [11] [%] | mortality at 336 h [12] [%] | IC50 [13] [µg/mL] | selectivity ratio at 192 h [14] | IC50 [15] [µg/mL] | mortality at 336 h [16] [%] | IC50 [17] [µg/mL] | IC50 [18] [µg/mL] |
| --- | --- | --- | --- | --- | --- | --- | --- | --- | --- | --- | --- | --- | --- | --- | --- | --- | --- | --- |
| Nc1ccn([C@H]2CS[C@@H](CO)O2)c(=O)n1 | 5.68 | -0.44 | 4.94 | -9.22 | – | – | – | – | – | – | – | – | – | – | – | – | – | – |
| CC(=O)O[C@H]1CC[C@]2(C)[C@H]3CC[C@]4(C)[C@@H]([C@H](C)CCCC(C)C)CC[C@H]4[C@@]34C=C[C@@]2(C1)OO4 | 13 | 13.8 | 3.51 | 7.56 | Dose-dependent effect | – | – | – | – | – | – | – | – | – | – | – | – | – |
| CC(C)CCC[C@@H](C)[C@H]1CC[C@@H]2[C@]1(C)CC[C@H]1[C@]23C=C[C@@]2(CC(=O)CC[C@]12C)OO3 | 72.3 | 77.5 | 54.1 | 58.7 | Dose-dependent effect | 67 | 10.2 (≈ 24.7 µM) | 5.79 | 3.4 | 5.51 | 100 | 0 | 1.78 (≈ 4.29 µM) | 3.47 | 2.95 (≈ 7.11 µM) | 100 | 2.59 (≈ 6.25 µM) | 1.86 (≈ 4.49 µM) |
| CCC(CC[C@@H](C)[C@H]1CC[C@@H]2[C@]1(C)CC[C@H]1[C@]23C=C[C@@]2(C[C@@H](OC(C)=O)CC[C@]12C)OO3)C(C)C (some centres not stated) | 26.7 | 28.8 | 25.6 | 25.8 | Dose-dependent effect | – | – | – | – | – | – | – | – | – | – | – | – | – |
| CCC(CC[C@@H](C)[C@H]1CC[C@@H]2[C@]1(C)CC[C@H]1[C@]23C=C[C@@]2(C[C@@H](O)CC[C@]12C)OO3)C(C)C (some centres not stated) | 19 | 20 | 2.88 | 10.3 | Dose-dependent effect | – | – | – | – | – | – | – | – | – | – | – | – | – |
| CCC(CC[C@@H](C)[C@H]1CC[C@@H]2[C@]1(C)CC[C@H]1[C@]23C=C[C@@]2(CC(=O)CC[C@]12C)OO3)C(C)C (some centres not stated) | 1.91 | 5.7 | 3.28 | 2.36 | Dose-dependent effect | – | – | – | – | – | – | – | – | – | – | – | – | – |
| CC(C)CCC[C@@H](C)[C@H]1CC[C@@H]2[C@]1(C)CC[C@H]1[C@]23C=C[C@@]2(C[C@@H](O)CC[C@]12C)OO3 | 1.2 | 1.56 | 1.35 | 2.55 | Dose-dependent effect | – | – | – | – | – | – | – | – | – | – | – | – | – |
